RanGTP-Imp inh = disruptors of Ran-importin-beta complex formation – biochemical, FRET, CFP-Ran, YFP-importin-beta, homogeneous, primary screen; 300,000 compounds, 1.1% hits; inhibition, % (test concentration not listed); cell-free CFP-Ran/YFP-importin-beta FRET ratio;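 active means more than half of the replicate wells show a fall in the fluorescence ratio signal beyond about 16%, limit read from the data, passing the limit was not always enough; inconclusive means exactly half of the replicate wells pass the set limit; inactive means fewer than half of replicates pass the limit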
Runt-CBFb FRET = inhibitors of human RUNX1 Runt domain binding to CBFb; Q01196+Q13951; Cerulean-Runt/Venus-CBFb FRET ratio 530/480, 1 h; inhibition, % at 20 µM; 220,000 compounds, 0.46% hits;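 active means inhibition over about 50% at 20 µM in the single-dose screen, limit read from the data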
Target sequence (Q01196 whole entry, looked up, the tested form may be a part): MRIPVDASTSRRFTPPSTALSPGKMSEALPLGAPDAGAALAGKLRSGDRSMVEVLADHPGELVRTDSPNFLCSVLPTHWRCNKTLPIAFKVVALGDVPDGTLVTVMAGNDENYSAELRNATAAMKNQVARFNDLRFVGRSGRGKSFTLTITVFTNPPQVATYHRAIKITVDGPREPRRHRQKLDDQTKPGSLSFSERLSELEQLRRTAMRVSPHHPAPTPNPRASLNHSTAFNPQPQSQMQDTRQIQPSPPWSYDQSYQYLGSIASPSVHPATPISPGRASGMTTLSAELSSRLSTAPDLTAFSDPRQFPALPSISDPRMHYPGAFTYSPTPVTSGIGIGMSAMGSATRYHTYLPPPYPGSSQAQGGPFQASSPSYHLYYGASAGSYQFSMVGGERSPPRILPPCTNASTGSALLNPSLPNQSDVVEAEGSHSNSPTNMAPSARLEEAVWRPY
Target sequence (Q13951 whole entry, looked up, the tested form may be a part): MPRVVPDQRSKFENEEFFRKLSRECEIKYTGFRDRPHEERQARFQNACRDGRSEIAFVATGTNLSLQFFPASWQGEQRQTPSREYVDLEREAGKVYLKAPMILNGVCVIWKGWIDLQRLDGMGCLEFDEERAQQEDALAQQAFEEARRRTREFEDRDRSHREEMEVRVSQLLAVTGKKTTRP
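Reagent – Venus-CBFb binding partner, 100 nM · Assay system – Cerulean-tagged RUNX1 Runt domain (FRET donor) fusion protein · Input – 100 nM per protein · Incubation – two 1 h room-temperature incubations shielded from light · Measured by – FRET fluorescence · Medium – Tris buffer pH 7.5 with salts and BSA · Benchmarks – unlabeled CBFb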
Runt-SMMHC FRET = Runt domain-CBFb-SMMHC interaction inhibition | Cerulean-Runt/Venus-CBFb-SMMHC FRET ratio 530/480, 1 h | inhibition, % at 20 µM | 220,000 compounds, 0.74% hits | AID 1434;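 active means mean inhibition across duplicate retests at 20 µM reaching about 50%, limit read from the data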;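 further: inhibitors lower the FRET ratio by blocking Runt binding to CBFb-SMMHC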
Hck-Nef inh = blocks Nef-activated human Hck kinase | P08631 | Recombinant Hck-YEEI plus Nef, Z-Lyte FRET kinase assay | inhibition, % at 20 µM | 220,000 compounds, 0.68% hits | AID 463187;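 active means Hck-Nef kinase inhibition above about 50%, limit read from the data; inactive means inhibition below that limit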
Runt-CBFb TRFRET = Runt-CBFb binding inhibition; 480 compounds, 20% hits; AID 1502; inhibition, % at 20 µM; TR-FRET RUNX1 Runt domain-CBFb binding; shares compounds with Runt-CBFb FRET; in the data active means inhibition above about 40%
A number is an active result; n = inactive; u = inconclusive; x = not tested or not shown; + = active, no number. The list is not random: actives were taken first. Their share in the collection is about 1.9%.

SMILES	RanGTP-Imp inh	Runt-CBFb FRET	Runt-SMMHC FRET	Hck-Nef inh	Runt-CBFb TRFRET
CCc1cc2c(COC(=O)c3cccc(S(C)(=O)=O)c3)cc(=O)oc2cc1O	n	x	x	x	x
CC(C)(C)c1ccc(C(=O)NNC(=O)CCC(=O)Nc2ccccc2)cc1	n	x	x	x	x
N=c1oc2ccc3ccccc3c2cc1-c1nnc2n1CCCCC2	x	52	108	n	n
COc1ccc(-c2cc(C(F)(F)F)nc(-n3ccnc3)n2)cc1	n	x	n	n	x
CCOC(=O)/C(=C/C=C1\Sc2ccccc2N1CC)C(C)=O	n	n	n	n	x
O=C(CCSc1ccccn1)c1ccccc1	n	59	n	n	n
Cc1cc2oc(=O)cc(CN(C)Cc3cccc(F)c3)c2cc1C	n	x	x	x	x
CCc1nnc(NC(=O)CSc2nnc(-c3cccnc3)n2CC)s1	u	77	n	n	n
C=CCn1c(N)c(C(=O)Nc2ccc(C)c(C)c2)c2nc3ccccc3nc21	n	n	n	n	x
CCOc1ncccc1C(=O)OCC(=O)Nc1ccc2c(c1)OCO2	n	n	n	n	x
O=C1C=CC(=O)N1N(c1ccccc1)c1ccccc1	n	72	x	n	n
Fc1cccc(C[n+]2csc3ccccc32)c1	n	56	n	n	n
CCOC(=O)c1c(NC(=O)c2ccccc2)sc2c1CCc1ccccc1-2	n	55	n	n	n
COc1ccc2ccc(=O)oc2c1	u	n	n	n	x
CCOC(=O)c1cc2c(=O)n3ccccc3nc2n(Cc2ccccc2Cl)c1=N	x	n	n	x	x
O=C(Nc1cccc(-c2nc3cccnc3s2)c1)c1cccnc1Cl	n	n	n	n	x
O=C1c2ccccc2-c2c1cccc2C(=O)N(CCO)CCO	n	75	n	n	n
CC1=C(C(=O)OCC(C)C)C(c2cc3c(cc2Br)OCO3)NC(=O)N1C (stereo unspecified)	n	n	n	n	x
S=C(NCCCN1CCOCC1)NCCCN1CCOCC1	n	50	n	n	n
Cc1ccc(CSc2ccc(-c3ccco3)nn2)cc1	n	56	n	n	n
CN1c2ccsc2C(O)=C(C(=S)Nc2ccccc2)S1(=O)=O	89	53	91	n	n
CCOC(=O)N1CCc2c(sc(NC(C)=O)c2C(N)=O)C1	n	x	x	n	x
Cc1ccn(-c2cc(O)c(-n3ccc(C)n3)cc2O)n1	n	64	n	n	n
CN1CCc2c(sc(/N=C/c3c[nH]c4ccccc34)c2C(N)=O)C1	46	53	n	n	n
Clc1ccc(CSc2ccc(-c3ccco3)nn2)cc1	n	56	n	n	52
SMILES	RanGTP-Imp inh	Runt-CBFb FRET	Runt-SMMHC FRET	Hck-Nef inh	Runt-CBFb TRFRET
COc1ccccc1/C=N/Nc1cc(C)nc2ccc(C)cc12	n	x	x	x	x
CCOC(=O)[C@@H]1[C@H]2COc3ccccc3[C@H]2N2C(=O)N(c3ccccc3)C(=O)[C@]12C	n	x	x	x	x
CC(=O)Oc1ccc2ccc(=O)oc2c1	n	51	85	122	n
CC1(C)CC(=O)C2=C(C1)Nc1[nH]c(=S)[nH]c(=O)c1C2c1ccccc1 (stereo unspecified)	n	50	59	n	n
COc1ccc(N2C3=C(CC4=C2CC(C)(C)CC4=O)C(=O)CC(C)(C)C3)cc1	n	n	n	n	x
COc1cccc(C2C(C(=O)Nc3nc4ccccc4s3)=C(C)NC3=C2C(=O)CC(C)(C)C3)c1OC (stereo unspecified)	69	54	82	57	n
O=C(O[C@@H]1OC2COC(=O)c3cc(O)c(O)c(O)c3-c3c(cc(O)c(O)c3O)C(=O)O[C@@H]([C@H]1O)[C@@H]2O)c1cc(O)c(O)c(O)c1	n	57	n	n	67
O=C1CC(N2CCC(O)(c3ccc(Cl)cc3)CC2)C(=O)N1Cc1ccc(N2CCCC2=O)cc1 (stereo unspecified)	n	66	n	n	n
O=C(O)c1ccccc1SC1CC(=O)N(c2cccc3ccccc23)C1=O (stereo unspecified)	x	53	n	n	47
CCCCc1cc(=O)oc2c(CN(C)C)c(O)c(Cl)cc12	x	75	156	117	n
COc1ccc(C(C)=O)cc1CSc1nc2ccccc2c(=O)n1-c1ccccc1C	n	n	n	n	x
O=C(NC(=O)c1csnn1)Nc1ccccc1Cl	n	x	x	x	x
Cc1cccc(-n2c(O)c(C=Nc3cc(O)ccc3C)c3ccccc3c2=O)n1	n	n	n	n	x
O=C1CCNc2ccc(-c3ccccc3)cc21	n	60	n	n	42
CCN1CCN(c2nc(C)nc3c2sc(=S)n3C)CC1	x	53	n	n	n
CC(NC(=O)OC(C)(C)C)C(=O)Oc1ccc2ccc(=O)oc2c1 (stereo unspecified)	x	68	113	74	n
CN(C)CCCNS(=O)(=O)c1ccc(N2CCC(c3ccc(Cl)cc3)=N2)cc1	27	57	93	+	n
CC(C)C(=O)NC(Nc1cccc2cccnc12)C(Cl)(Cl)Cl (stereo unspecified)	n	79	n	n	48
O=c1c2ccccc2sc2ccc(Cl)cc12	20	69	128	n	n
CC(=O)c1c(NCCc2ccccc2)nc(=S)n(-c2ccccc2)c1C	n	n	n	n	x
Cc1cc(C(=O)Nc2ccc(Br)cc2)cs1	n	x	x	x	x
NC(=S)N/N=C/c1ccc(-c2cc(Cl)cc(Cl)c2)o1	n	52	n	n	n
COCc1cc(CN2CCCC(C(=O)Nc3cccc(-n4cnnn4)c3)C2)ccc1OC (stereo unspecified)	n	x	x	x	x
CCc1ccc2[nH]c3nc(C)cc(C)c3c(=O)c2c1	n	58	83	n	n
CNC(=O)c1cc(C(=O)c2ccccc2Br)c[nH]1	n	x	x	x	x
SMILES	RanGTP-Imp inh	Runt-CBFb FRET	Runt-SMMHC FRET	Hck-Nef inh	Runt-CBFb TRFRET
COCCOC(=O)C1=C(C)NC2=C(C(=O)CC(C)(C)C2)C1c1cccnc1 (stereo unspecified)	n	50	109	n	n
Cc1nn(-c2ccccc2)cc1C(c1c(N)[nH]c(=S)[nH]c1=O)c1c(N)[nH]c(=S)[nH]c1=O	n	56	n	n	58
CC(C)C[C@H](NC(=O)N1CCn2c1nc1ccccc12)C(=O)N[C@@H](Cc1ccccc1)C(=O)O	n	x	x	x	x
O=C(NCCCN1CCOCC1)c1sc2cc([N+](=O)[O-])ccc2c1Cl	n	50	n	n	n
O=C(O)CSc1c2c(nc3cc(C(=O)N4CCOCC4)ccc13)CCCC2	31	59	102	n	n
O=C(OCC(O)COc1ccccc1)c1ccc([N+](=O)[O-])cc1 (stereo unspecified)	n	x	x	x	x
Cc1cccc2cc(C(c3nnnn3Cc3ccccc3)N3CCN(c4ccccc4)CC3)c(=O)[nH]c12 (stereo unspecified)	n	51	n	n	n
COc1ccc(C(=O)N/C(=C\c2ccccc2)C(=O)NC(CCSC)C(=O)O)cc1 (stereo unspecified)	n	n	n	n	x
CC(NC(=O)Nc1ccccc1Cl)c1ccc2c(c1)OCO2 (stereo unspecified)	n	x	x	x	x
CCN(c1ccccc1)S(=O)(=O)c1ccc(OC)c(NC(=O)C2CC(=O)N(Cc3ccccc3)C2)c1 (stereo unspecified)	n	n	n	n	x
CCOCCCn1c(SCC(=O)NCc2ccc3c(c2)OCO3)nc2ccccc2c1=O	n	n	n	n	x
COc1cccc(CN(C)Cc2cc(=O)oc3c(C)c(C)ccc23)c1	n	x	x	x	x
COc1ccc(/C=C/C(=O)NCc2cn(C)nc2C)cc1COc1ccc(Cl)cc1Br	n	n	n	n	x
O=C(Nc1ccc(S(=O)(=O)Nc2nccs2)cc1)c1cccc(N2C(=O)c3ccccc3C2=O)c1	n	n	n	n	x

Screening data deposited in PubChem BioAssay by several laboratories.
